# HSV replic up – increases HSV replication in cells. 220,000 compounds, 0.005% hits. maximum fold increase. AID 1956. HSV replication augmentation in cells, fold increase; in the data active = maximum fold increase above about 1.5; tested in PC3 cells
# MT stabilize HCS – stabilizes microtubules in HeLa cells; HeLa tubulin immunostaining HCS, 24 h; share of cells brighter than vehicle mean+2SD; % tubulin-high responders, % at 10 µM; 200,000 compounds, 0.83% hits;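 active = plate Z-score above 3 for both tubulin-high and condensed-nucleus cell shares, with cell loss under 80%, at 10 µM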;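 note: anti alpha tubulin signal scored within the nucleus-defined area of each cell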
# bCat nuc transl – modulators of beta-catenin nuclear translocation; 190,000 compounds, 0.3% hits; HeLa beta-catenin nuclear translocation, immunofluorescence imaging; nuclear translocation activity, % at 5 µM;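 active = nuclear translocation activity above 50% at 5 µM, with a well cell count of 50 or more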;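 note: per-cell ratio of nuclear to cytoplasmic median beta-catenin stain intensity; plate controls were DMSO negative control for no effect and GSK-3 inhibitor IX positive control for full effect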
#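 Assay system: human HeLa cells, native beta-catenin; doses: 5 µM primary, 0.02–20 µM confirmation; incubation: compound treatment 24 h, 37°C, 5% CO2; technique: fluorescence imaging of beta-catenin antibody stain plus DAPI; measure: % activation, nuclear-to-cytoplasmic median beta-catenin signal ratio per cell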
# L major viab – Leishmania major promastigote growth inhibition. Leishmania major promastigotes, resazurin fluorescence viability. inhibition, % at 10 µM. 200,000 compounds, 9% hits. AID 1063; in the data active = inhibition above about 50%;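 note: promastigotes grown with compound for 44 hours at 28 °C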
# Dynein transport – dynein cargo transport inhibition; 3617.4 mouse cells, GR-EGFP nuclear translocation imaging; test concentration mostly 20 µM; stimulated with dexamethasone, 1 µM; stronger effect = lower value; z-score, hits read low; 220,000 compounds, 0.47% hits; AID 1381;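 active = plate z-score of nuclear minus cytoplasmic receptor signal below a set negative limit, without overly bright fluorescence or cell loss, cut at about -3.5 in these data, passing the limit was not always enough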;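 note: z-score of nuclear minus cytoplasmic ring GR-EGFP intensity difference per well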
#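 medium = tetracycline-free induction medium containing charcoal-stripped FBS | also added = 1.0 µM final dexamethasone stimulus | schedule = 48 h induction, 1 h compound, 30 min dex at 37 °C | technique = fixed, Hoechst-stained cells imaged at 10x for EGFP | measure = GR-EGFP nuclear translocation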
# * marks the source's active call; other numbers are inactive results; i = inactive; x = not tested or not shown. Rows were chosen to be rich in hits. Some 8.9% of all compounds tested hit in one or more screens of this group.
SMILES,HSV replic up,MT stabilize HCS,bCat nuc transl,L major viab,Dynein transport
Cc1ccccc1-n1c(SCC(=O)N/N=C/C=C/c2ccccc2[N+](=O)[O-])nc2ccccc2c1=O,i,1,1,60*,0.4
CCOC(=O)c1cc(C(=O)OCC)c2cc(Br)ccc2n1,i,2,x,-4,-0.066
O=[N+]([O-])c1cccc(/C=N\N=C2c3ccccc3-c3ccccc32)c1O,i,3,1,74*,0.092
NCCCC[C@H](NC(=O)C1CCNCC1)c1nnc([C@@H](N)CO)o1,i,5,-1,-4,-1.1
C=CCSc1ncnc2sc(C)c(C)c12,i,2,x,54*,0.7
C=CCn1c(SCc2cc(=O)n3ccsc3n2)nc2sc(C)c(C)c2c1=O,i,x,2,x,x
CC1CCN(CCOCCOc2ccc(Br)cc2Cl)CC1,i,1,0,99*,0.01
Cc1cc(S(=O)(=O)N2CCN(Cc3ccc4c(c3)OCO4)CC2)cc(C)c1N1CCCC1=O,i,3,0,-3,-0.62
Cn1cccc1/C=N\NC(=O)c1cncc(Br)c1,i,x,0,x,-0.21
C=CCCCOc1ccc(C(=O)O)cc1,i,1,0,-5,0.51
COC(=O)Cn1c(=O)cnc2ccccc21,i,4,-3,-8,-1.7
CSc1nnc(C)c(=O)n1COC(=O)COc1ccccc1C,i,3,0,-2,-0.13
COc1cccc(/C=C/C(=C2/C(=O)N(c3ccccc3)N=C2C)c2ccc(Br)cc2)c1OC,i,6,-1,100*,-0.51
COc1ccc(/C=N/Nc2cc(C)nc(-n3nc(C)cc3C)n2)cc1,i,4,-2,96*,-0.31
CC(C)NC(=O)/C(C#N)=C/c1cccc(NC(=O)c2ccccc2Cl)c1,i,4,-2,100*,2.7
O=C(NCCC1=CCCCC1)c1ccc(F)cc1,i,3,0,3,-0.46
Cc1cccc(N2CCN(C(=O)c3ccc(Cl)c(S(=O)(=O)N4CCc5ccccc5C4)c3)CC2)c1C,i,3,-2,99*,0.37
CCCN1C2CCCC1CC(NC(=S)Nc1cc(C)ccc1C)C2 (stereo not given),i,2,-4,90*,1.8
COC(=O)c1ccc2c(c1)S(=O)(=O)NC(=NCc1ccco1)S2,i,4,0,96*,1.1
CC(C)Cn1c(C(C)C)nc([N+](=O)[O-])c1S(=O)(=O)c1ccc(F)cc1,i,5,-1,96*,-3.7*
CC(=O)Nc1ccc(S(=O)(=O)Nc2nc3ccccc3nc2-n2ccc(=NC(=O)c3ccccc3)cc2)cc1,i,x,1,x,i
COc1ccc(C2CC(=O)C=C(NCc3ccccc3)C2)cc1 (stereo not given),i,x,-4,x,0.44
O=C(COc1ccc(Br)cc1CNC1CCCCC1)NCCc1ccccc1,i,2,-10,93*,0.071
Nc1nnc(SCC(=O)c2ccc([N+](=O)[O-])cc2)s1,i,4,-1,84*,-0.16
CC(c1ccccc1)N1CCn2c(nc3cc(NC(=O)c4cccs4)ccc32)C1 (stereo not given),i,4,-4,99*,-0.29
SMILES,HSV replic up,MT stabilize HCS,bCat nuc transl,L major viab,Dynein transport
O=C(NCC(c1cccnc1)N1CCN(c2ccccc2F)CC1)c1ccco1 (stereo not given),i,2,-1,89*,0.03
Cc1ccnc(NC(c2cccnc2)c2ccc3cccnc3c2O)c1 (stereo not given),i,4,-1,98*,-0.13
O=C(c1cccc(F)c1)N1CCN(c2cc(N3CCCCC3)c(F)cc2[N+](=O)[O-])CC1,i,2,-1,18,0.077
N#CC1=C(Nc2ccccc2)SC=C(c2ccc(Br)cc2)N=C1N1CCOCC1,i,2,-1,16,-0.49
COc1ccc2nc(NC(=O)Nc3cccc4ccccc34)sc2c1,i,3,0,-1,-1.2
Nc1nonc1C(=O)NCCNCc1c(OCc2ccccc2F)ccc2ccccc12,i,3,-3,8,-0.66
CCc1cccc(OCCCn2ccnc2)c1,x,1,0,95*,-0.78
COc1ccc(N(CC(=O)NCCC2=CCCCC2)S(=O)(=O)c2ccccc2)cc1,i,x,0,x,0.49
COCC(=O)n1nc(-c2ccccc2)nc1NCc1cccs1,i,2,-5,-2,-0.7
Cc1cc(=O)oc2cc(NS(=O)(=O)c3ccc(F)cc3)ccc12,i,x,-3,x,0.95
